Data from ChEMBL document CHEMBL1250448, “Inhibitor hijacking of Akt activation” (Nat Chem Biol, 2009).

Legend:
[1] = biological target: T1, Activin receptor type-1B (Homo sapiens) (UniProt P36896); assay: Inhibition of ACVR1B at 1 uM in presence of 10 uM ATP by Select Screen kinase assay relative to untreated control
T1 sequence (whole entry): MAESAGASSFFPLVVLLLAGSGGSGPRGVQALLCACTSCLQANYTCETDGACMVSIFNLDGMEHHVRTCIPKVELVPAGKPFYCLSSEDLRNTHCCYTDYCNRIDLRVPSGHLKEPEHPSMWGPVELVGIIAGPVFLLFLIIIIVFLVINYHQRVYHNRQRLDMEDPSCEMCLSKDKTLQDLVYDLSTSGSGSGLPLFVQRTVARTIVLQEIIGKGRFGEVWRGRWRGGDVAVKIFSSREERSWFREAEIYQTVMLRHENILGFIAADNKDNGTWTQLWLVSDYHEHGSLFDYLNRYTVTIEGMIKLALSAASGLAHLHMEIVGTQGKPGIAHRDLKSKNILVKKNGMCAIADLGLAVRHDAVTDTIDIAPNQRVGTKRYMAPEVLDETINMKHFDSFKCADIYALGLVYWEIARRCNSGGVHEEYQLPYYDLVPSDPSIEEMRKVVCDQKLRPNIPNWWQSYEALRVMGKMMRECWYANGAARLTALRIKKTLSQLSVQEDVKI
Procedure, shortened: (§1)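 Single-point screen at 1 μM against a panel of 220 purified kinases, run by Invitrogen staff as a SelectScreen profiling service. Read-out is percent inhibition of kinase activity.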

[2] = biological target: RAC-alpha serine/threonine-protein kinase (Homo sapiens, UniProt P31749); assay: Inhibition of AKT1 at 1 uM in presence of 10 uM ATP by Select Screen kinase assay relative to untreated control; procedure, shortened: as §1
[3] = biological target: T2, Cytoplasmic tyrosine-protein kinase BMX (Homo sapiens) (UniProt P51813); assay: Inhibition of BMX at 1 uM in presence of 10 uM ATP by Select Screen kinase assay relative to untreated control; procedure, shortened: as §1
T2 sequence (whole entry): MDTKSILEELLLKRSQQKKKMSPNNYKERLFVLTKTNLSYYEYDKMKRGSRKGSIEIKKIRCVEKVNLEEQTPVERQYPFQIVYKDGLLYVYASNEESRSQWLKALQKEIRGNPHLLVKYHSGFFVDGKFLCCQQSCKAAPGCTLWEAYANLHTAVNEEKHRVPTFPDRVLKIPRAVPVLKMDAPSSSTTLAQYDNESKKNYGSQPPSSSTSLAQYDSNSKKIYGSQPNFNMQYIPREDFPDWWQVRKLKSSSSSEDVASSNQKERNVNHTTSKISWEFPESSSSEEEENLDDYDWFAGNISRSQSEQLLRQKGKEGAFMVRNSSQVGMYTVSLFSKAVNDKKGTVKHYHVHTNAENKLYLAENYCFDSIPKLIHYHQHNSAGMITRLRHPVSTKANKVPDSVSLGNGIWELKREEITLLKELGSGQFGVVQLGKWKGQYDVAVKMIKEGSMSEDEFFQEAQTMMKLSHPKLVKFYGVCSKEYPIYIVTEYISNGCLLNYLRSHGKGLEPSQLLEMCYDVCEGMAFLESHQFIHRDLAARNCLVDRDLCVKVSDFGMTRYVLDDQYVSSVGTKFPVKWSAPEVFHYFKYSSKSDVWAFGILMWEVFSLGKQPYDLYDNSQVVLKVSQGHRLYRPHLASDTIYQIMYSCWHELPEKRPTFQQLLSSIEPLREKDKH

[4] = biological target: Tyrosine-protein kinase SYK (Homo sapiens) (UniProt P43405); assay: Inhibition of SYK at 1 uM in presence of 10 uM ATP by Select Screen kinase assay relative to untreated control
Procedure, shortened: (§2)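 Commercial SelectScreen profiling panel of 220 purified kinases. Each kinase was tested at a single inhibitor concentration of 1 μM, and activity was expressed as percent inhibition.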

[5] = biological target: T3, Ephrin type-A receptor 1 (Homo sapiens) (UniProt P21709); assay: Inhibition of EPHA1 at 1 uM in presence of 10 uM ATP by Select Screen kinase assay relative to untreated control; procedure, shortened: as §1
T3 sequence (whole entry): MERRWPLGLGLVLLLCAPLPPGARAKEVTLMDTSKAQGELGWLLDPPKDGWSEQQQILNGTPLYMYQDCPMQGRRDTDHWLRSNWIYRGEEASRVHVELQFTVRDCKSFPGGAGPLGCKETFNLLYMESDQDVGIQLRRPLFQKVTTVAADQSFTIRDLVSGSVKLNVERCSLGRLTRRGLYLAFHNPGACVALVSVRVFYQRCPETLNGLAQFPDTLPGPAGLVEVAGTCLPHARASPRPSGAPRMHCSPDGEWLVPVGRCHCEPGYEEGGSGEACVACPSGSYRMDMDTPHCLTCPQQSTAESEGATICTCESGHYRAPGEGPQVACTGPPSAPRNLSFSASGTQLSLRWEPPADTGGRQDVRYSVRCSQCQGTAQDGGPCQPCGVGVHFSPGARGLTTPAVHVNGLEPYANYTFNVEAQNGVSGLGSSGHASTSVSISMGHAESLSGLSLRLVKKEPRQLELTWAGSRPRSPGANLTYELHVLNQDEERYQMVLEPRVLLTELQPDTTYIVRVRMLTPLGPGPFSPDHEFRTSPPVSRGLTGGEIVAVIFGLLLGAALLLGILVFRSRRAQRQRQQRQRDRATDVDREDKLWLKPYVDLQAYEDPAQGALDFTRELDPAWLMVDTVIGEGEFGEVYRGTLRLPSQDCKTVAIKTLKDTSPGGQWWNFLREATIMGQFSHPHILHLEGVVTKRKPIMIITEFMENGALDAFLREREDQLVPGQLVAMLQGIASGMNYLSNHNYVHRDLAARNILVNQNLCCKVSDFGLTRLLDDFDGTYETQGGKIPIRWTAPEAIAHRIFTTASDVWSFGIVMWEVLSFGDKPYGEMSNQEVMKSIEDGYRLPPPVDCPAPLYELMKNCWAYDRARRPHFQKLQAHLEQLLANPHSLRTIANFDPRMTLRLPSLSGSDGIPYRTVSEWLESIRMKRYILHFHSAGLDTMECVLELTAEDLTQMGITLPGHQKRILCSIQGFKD

[6] = biological target: Receptor tyrosine-protein kinase erbB-4 (Homo sapiens) (UniProt Q15303); assay: Inhibition of ERBB4 at 1 uM in presence of 10 uM ATP by Select Screen kinase assay relative to untreated control; procedure, shortened: as §1
[7] = biological target: Serine/threonine-protein kinase Nek6 (Homo sapiens) (UniProt Q9HC98); assay: Inhibition of NEK6 at 1 uM in presence of 10 uM ATP by Select Screen kinase assay relative to untreated control; procedure, shortened: as §2
[8] = biological target: Phosphorylase b kinase gamma catalytic chain, skeletal muscle/heart isoform (Homo sapiens) (UniProt Q16816); assay: Inhibition of PHKG1 at 1 uM in presence of 100 uM ATP by Select Screen kinase assay relative to untreated control; procedure, shortened: as §2
[9] = biological target: Aurora kinase C (Homo sapiens) (UniProt Q9UQB9); assay: Inhibition of AURKC at 1 uM in presence of 10 uM ATP by Select Screen kinase assay relative to untreated control
Chain of Aurora kinase C (Homo sapiens) (Q9UQB9 whole entry, looked up): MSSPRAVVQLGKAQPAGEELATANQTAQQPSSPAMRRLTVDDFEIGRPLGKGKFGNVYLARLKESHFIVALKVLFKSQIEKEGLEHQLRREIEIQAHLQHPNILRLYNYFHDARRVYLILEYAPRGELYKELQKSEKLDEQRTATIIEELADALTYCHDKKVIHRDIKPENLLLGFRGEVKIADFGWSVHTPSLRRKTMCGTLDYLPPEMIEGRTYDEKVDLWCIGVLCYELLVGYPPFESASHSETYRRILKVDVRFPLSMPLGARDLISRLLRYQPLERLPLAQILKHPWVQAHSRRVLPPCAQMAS

Chain of Phosphorylase b kinase gamma catalytic chain, skeletal muscle/heart isoform (Homo sapiens) (Q16816 whole entry, looked up, canonical isoform): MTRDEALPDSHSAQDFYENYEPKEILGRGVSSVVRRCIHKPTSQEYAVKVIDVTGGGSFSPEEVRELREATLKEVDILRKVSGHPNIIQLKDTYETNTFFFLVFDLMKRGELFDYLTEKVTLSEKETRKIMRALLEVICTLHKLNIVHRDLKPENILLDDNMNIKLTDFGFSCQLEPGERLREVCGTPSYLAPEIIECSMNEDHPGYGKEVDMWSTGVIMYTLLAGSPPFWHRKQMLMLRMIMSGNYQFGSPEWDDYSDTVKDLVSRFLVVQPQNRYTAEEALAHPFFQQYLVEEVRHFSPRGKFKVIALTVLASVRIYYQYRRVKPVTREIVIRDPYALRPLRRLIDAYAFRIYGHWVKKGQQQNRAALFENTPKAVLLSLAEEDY
Chain of RAC-alpha serine/threonine-protein kinase (P31749 whole entry): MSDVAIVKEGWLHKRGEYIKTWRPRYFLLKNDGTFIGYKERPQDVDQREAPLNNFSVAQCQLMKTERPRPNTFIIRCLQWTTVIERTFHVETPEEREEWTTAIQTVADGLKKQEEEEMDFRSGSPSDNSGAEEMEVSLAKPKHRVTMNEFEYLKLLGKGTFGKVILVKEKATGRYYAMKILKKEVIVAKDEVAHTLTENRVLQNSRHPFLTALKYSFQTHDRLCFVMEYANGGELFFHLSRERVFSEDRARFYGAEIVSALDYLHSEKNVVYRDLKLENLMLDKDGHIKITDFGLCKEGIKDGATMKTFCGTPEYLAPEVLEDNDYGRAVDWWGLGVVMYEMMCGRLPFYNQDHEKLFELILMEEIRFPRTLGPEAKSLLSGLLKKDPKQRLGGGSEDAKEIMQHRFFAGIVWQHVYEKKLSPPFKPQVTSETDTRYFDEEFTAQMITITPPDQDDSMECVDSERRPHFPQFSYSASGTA
Chain of Receptor tyrosine-protein kinase erbB-4 (Homo sapiens) (Q15303 whole entry): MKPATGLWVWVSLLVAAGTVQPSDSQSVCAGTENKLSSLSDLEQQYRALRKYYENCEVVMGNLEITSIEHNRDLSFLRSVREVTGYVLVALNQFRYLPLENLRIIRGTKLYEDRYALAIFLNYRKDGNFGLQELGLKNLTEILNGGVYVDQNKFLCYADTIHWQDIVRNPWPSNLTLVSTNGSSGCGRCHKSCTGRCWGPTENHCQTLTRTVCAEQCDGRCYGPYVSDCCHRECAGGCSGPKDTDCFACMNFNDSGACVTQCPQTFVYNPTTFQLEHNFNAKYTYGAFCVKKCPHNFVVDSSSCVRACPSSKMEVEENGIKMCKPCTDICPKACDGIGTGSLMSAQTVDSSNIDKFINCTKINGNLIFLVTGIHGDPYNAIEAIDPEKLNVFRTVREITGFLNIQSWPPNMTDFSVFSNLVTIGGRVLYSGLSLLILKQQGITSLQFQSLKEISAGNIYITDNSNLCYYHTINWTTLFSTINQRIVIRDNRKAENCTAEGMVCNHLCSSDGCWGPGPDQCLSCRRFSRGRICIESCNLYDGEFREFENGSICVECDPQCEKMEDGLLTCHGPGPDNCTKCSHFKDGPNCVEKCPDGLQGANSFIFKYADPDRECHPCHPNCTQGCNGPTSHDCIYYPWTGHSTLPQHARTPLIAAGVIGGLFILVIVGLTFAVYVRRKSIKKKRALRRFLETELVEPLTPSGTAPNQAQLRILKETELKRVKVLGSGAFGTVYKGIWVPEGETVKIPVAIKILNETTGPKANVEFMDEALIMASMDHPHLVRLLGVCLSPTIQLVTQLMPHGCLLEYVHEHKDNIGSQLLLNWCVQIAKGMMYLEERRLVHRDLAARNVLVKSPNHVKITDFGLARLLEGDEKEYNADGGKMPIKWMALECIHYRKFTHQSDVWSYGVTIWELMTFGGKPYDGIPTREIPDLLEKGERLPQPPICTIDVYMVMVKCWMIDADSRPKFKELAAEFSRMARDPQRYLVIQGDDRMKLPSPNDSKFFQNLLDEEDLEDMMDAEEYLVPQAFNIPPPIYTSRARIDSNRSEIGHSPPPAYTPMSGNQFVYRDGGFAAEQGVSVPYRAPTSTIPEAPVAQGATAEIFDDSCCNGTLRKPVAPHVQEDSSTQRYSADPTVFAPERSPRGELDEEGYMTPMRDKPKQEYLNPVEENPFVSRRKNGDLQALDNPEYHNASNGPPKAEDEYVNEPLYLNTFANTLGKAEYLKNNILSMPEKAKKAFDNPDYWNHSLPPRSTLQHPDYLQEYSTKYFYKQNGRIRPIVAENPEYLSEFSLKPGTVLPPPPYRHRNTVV
Chain of Serine/threonine-protein kinase Nek6 (Homo sapiens) (Q9HC98 whole entry, canonical isoform): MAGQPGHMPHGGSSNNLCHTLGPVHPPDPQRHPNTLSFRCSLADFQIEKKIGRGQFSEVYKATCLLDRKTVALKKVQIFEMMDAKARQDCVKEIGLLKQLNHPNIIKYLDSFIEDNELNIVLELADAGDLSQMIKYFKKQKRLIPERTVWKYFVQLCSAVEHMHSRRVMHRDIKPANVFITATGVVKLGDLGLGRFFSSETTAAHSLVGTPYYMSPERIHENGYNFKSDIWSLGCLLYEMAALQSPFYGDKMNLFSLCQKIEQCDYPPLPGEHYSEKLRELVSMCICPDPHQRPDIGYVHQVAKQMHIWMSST

inhibition [1]	inhibition [2]	inhibition [3]	inhibition [4]	inhibition [5]	inhibition [6]	inhibition [7]	inhibition [8]	inhibition [9]	SMILES
7%	7%	39%	84%	13%	34%	9%	58%	96%	O=C(NCCCNc1nc(Nc2cccc(NC(=O)N3CCCC3)c2)ncc1I)c1cccs1
-2%	16%	18%	12%	13%	27%	10%	6%	16%	COc1ccccc1N1CCN(c2ncnc3[nH]nc(Br)c23)CC1

SMILES	inhibition [1]	inhibition [2]	inhibition [3]	inhibition [4]	inhibition [5]	inhibition [6]	inhibition [7]	inhibition [8]	inhibition [9]
Cc1n[nH]c2ccc(-c3cncc(OC[C@@H](N)Cc4c[nH]c5ccccc45)c3)cc12	0%	100%	-2%	0%	-1%	-1%	3%	76%	17%
